Common to all, as to type: cell-based
Assay [1] deals with T1, Short transient receptor potential channel 6 (Mus musculus, UniProt Q61143).
T1 sequence (Q61143 whole entry): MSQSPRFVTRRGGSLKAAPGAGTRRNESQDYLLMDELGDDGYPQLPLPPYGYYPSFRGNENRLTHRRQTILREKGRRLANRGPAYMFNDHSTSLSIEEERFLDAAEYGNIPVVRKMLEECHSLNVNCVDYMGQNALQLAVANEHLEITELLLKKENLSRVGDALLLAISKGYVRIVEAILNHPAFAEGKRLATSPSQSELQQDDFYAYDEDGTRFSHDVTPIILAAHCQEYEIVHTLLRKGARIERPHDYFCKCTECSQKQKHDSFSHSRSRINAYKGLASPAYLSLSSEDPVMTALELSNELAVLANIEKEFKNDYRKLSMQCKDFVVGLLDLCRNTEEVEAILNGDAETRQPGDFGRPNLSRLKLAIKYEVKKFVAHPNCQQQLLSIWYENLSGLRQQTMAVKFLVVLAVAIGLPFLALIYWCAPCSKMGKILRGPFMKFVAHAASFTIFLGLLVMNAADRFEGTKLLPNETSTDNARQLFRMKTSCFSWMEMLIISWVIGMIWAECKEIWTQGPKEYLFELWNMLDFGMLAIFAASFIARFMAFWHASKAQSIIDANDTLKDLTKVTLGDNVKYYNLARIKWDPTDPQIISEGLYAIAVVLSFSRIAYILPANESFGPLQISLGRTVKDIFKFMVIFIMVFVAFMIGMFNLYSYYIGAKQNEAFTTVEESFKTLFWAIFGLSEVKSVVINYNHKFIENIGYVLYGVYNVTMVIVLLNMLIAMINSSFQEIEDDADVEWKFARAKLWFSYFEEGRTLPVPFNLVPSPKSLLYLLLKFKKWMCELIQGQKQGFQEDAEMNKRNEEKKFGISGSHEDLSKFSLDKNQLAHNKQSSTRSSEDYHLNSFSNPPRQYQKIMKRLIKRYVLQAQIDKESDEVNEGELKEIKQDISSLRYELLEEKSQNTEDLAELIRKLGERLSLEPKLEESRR
The assay is described as follows: (§1) Agonist activity at mouse TRPC6 expressed in HEK293 cells co-expressing Gq11-PLCbeta fused M5 receptor assessed as induction of membrane potential depolarization measured for 2.5 mins by FLIPR assay. In short, it runs like this:
(§2)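 Mouse TRPC6/M5 stable HEK293 cells loaded with FLIPR membrane potential dye in extracellular solution containing 2 mM CaCl2, pH 7.4. Varying compound concentrations are applied, with 1 μM carbachol as reference, and read on a microplate reader at 32 °C. The increase in fluorescence (ΔF/F0) indicates depolarization. The concentration–response curve gives EC50, n = 6.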

For assay [2], the target named is T2, Short transient receptor potential channel 6 (Mus musculus) (UniProt Q61143).
T2 sequence (whole entry): T1 sequence (Q61143 whole entry)
Described as §1. In short, it runs like this:
as §2

Assay [3] addresses T3, Short transient receptor potential channel 7 (Homo sapiens) (UniProt Q9HCX4).
T3 sequence (whole entry): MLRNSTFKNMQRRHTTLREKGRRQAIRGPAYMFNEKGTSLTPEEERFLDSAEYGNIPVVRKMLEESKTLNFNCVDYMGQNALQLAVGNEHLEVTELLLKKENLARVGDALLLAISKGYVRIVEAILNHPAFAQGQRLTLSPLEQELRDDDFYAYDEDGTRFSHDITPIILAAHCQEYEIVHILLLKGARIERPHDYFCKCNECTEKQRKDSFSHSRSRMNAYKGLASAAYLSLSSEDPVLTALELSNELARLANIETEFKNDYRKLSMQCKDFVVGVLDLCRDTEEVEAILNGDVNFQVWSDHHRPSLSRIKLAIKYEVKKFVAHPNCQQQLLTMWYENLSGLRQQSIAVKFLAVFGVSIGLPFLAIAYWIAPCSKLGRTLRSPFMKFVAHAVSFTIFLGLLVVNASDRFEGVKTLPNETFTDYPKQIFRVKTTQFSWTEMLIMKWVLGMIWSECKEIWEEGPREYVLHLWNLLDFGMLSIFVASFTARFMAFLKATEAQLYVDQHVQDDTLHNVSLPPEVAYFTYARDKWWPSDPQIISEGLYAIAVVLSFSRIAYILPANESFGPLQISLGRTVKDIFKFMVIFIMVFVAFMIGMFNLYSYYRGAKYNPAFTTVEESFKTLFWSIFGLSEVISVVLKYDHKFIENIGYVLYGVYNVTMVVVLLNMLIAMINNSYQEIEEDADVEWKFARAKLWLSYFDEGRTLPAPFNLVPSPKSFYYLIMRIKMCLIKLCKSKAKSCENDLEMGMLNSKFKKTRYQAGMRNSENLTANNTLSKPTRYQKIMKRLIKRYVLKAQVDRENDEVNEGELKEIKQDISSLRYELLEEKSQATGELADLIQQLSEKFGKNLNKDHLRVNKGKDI
Briefly: (§3) Agonist activity at human TRPC7 receptor expressed in HEK293 cells assessed as induction of channel current in presence of 0.1 mM Ca2+ by whole cell patch-clamp method. In short, it runs like this: (§4)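 Whole-cell voltage clamp on doxycycline-induced stable HEK293 TRPC7 cells. Pipette (mM): 110 CsCl, 10 HEPES, 10 BAPTA, 1 MgCl2, 4.77 CaCl2 (400 nM free Ca2+), pH 7.2. Bath has 0.1 mM CaCl2, and compound is perfused in bath at increasing concentrations. Ramps run from +100 to −100 mV (100 ms) every 1 s from a 0 mV hold.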

For assay [4], the target named is T4, Short transient receptor potential channel 7 (Homo sapiens, UniProt Q9HCX4).
T4 sequence (Q9HCX4 whole entry): T3 sequence (whole entry)
Described as §3. In short, it runs like this: as §4

Assay [5] deals with T2, Short transient receptor potential channel 6 (Mus musculus). The assay is described as follows: Agonist activity at mouse TRPC6 expressed in HEK293 cells co-expressing Gq11-PLCbeta fused M5 receptor assessed as increase in intracellular calcium level measured for 2.5 mins by Fluo-8-AM dye-based fluorescence assay. (Calcium assays in cells follow changes in intracellular calcium, usually with a dye or a luminescent sensor.)

Assay [6] is described as follows: Selectivity ratio of EC50 for mouse TRPC6 expressed in HEK293 cells co-expressing Gq11-PLCbeta fused M5 receptor assessed as increase in intracellular calcium level to EC50 for human TRPC3 expressed in HEK293 cells assessed as induction of membrane depolarization in presence of 0.5 mM Ca2+.
The species entered for another assay is Rattus norvegicus. The assay is described as follows: Agonist activity at TRPC6 in rat primary glomerular mesangial cells assessed as increase in intracellular calcium level at 1 uM in presence of TRPC inhibitor […] by Fluo4-AM dye-based fluorescence assay. In short, it runs like this:
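Rat glomerular mesangial cells, isolated by graded sieving from male Sprague–Dawley rats, collagenase-digested, cultured in RPMI 1640 with 17% FBS. Grown overnight on coverslips, then loaded with 10 μM Fluo4-AM and 0.02% pluronic F-127 for 1 h at 37 °C in 1 mM Ca2+ saline, pH 7.4. Compound at 1 μM. Confocal imaging, ex 488/em 515 nm, read as F/F0. For the 2-APB condition, 30 μM 2-APB for 2 min beforehand and kept during compound application.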

pEC50: −log10 of the molar value. Activity calls are given as the source filed them. No cut-off for these calls is given here.

Regarding `CCOC(=O)N1CCC(c2cc(O)n3nc(C)c(-c4ccc(F)cc4)c3n2)CC1`, the pEC50 is 5.85 in assay [1] and 5.95 in assay [4]. The Activity result in assay [2], in assay [3] and in assay [5] was “Dose-dependent effect” each time.
As for `CCOC(=O)N1CCC(c2cc(O)n3nc(C)c(-c4ccc(C(F)(F)F)cc4)c3n2)CC1`, the Ratio EC50 in assay [6] was greater than 70.
With `Cc1nn2c(O)cc(C3CCN(C(=O)OCc4ccccc4)CC3)nc2c1-c1ccc(F)cc1`, in the assay listed under Rattus norvegicus, the result was inactive.

As usually defined, the pEC50 is the negative decadic logarithm of the EC50, by convention in mol/L.

(Values after ChEMBL document CHEMBL4014306, “Pyrazolopyrimidines as Potent Stimulators for Transient Receptor Potential Canonical 3/6/7 Channels” (J Med Chem, 2017).)
